The values below come from ChEMBL document CHEMBL4699492, “Discovery of Novel Pyrazolo[3,4-b] Pyridine Derivatives with Dual Activities of Vascular Remodeling Inhibition and Vasodilation for the Treatment of Pulmonary Arterial Hypertension” (J Med Chem, 2020).

Calls of active or inactive are those of the source. The rule behind the calls is not given here.

Assay [1] has as its target cGMP-specific 3',5'-cyclic phosphodiesterase (Homo sapiens) (UniProt O76074). As to conditions: dose 2.0 nM, time 15.0 min.
Assay [2] relates to Rattus norvegicus. The assay is described as follows: Inhibition of vascular remodeling activity in Sprague-Dawley rat model of hypoxia-induced pulmonary artery hypertension assessed as increase in body weight at 10 mg/kg, po administered daily for 2 weeks. It counts as functional, organism-based.
The target of assay [3] is T1, AMP-activated protein kinase, AMPK (Homo sapiens) (UniProt P54646+O43741+P54619+Q9UGJ0+Q9Y478+Q13131+Q9UGI9). The assay is described as follows: Inhibition of AMPK in TGFbeta-induced HPASMC assessed as reduction in cell migration measured after 24 hrs by wound healing assay. Format: tissue-based. As to conditions: Pulmonary Artery Smooth Muscle Cells, dose microM 5-10, time 24.0 hrs. In a few lines:
(§1)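 Wound-healing assay. 5 × 10^4 cells were seeded per well and grown 24 h to near confluence. The monolayer was scratched with a pipette tip and washed with PBS. Cells were then kept in 1% FBS medium with TGF-β (10 ng/mL) or under hypoxia (1% O2, 5% CO2, 94% N2), alone or with compound. Migration ran 24 h at 37 °C, imaged at 0 and 24 h. Mean ± SD from three independent experiments.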

Assay [4] relates to Pulmonary Artery Smooth Muscle Cells. As to the kind of experiment: Stimulation of sGC in HPASMC assessed as increase in intracellular cGMP level measured after 1 hr in absence of PDE5 inhibitor IBMX and sGC inhibitor ODQ by cGMP-d2/europium cryptate reagent based HTRF assay. It counts as tissue-based. As to conditions: Homo sapiens, filed as activator. In short, it runs like this:
(§2)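 HPASMCs were suspended at 100,000 cells/mL in PBS with 0.2% BSA, with or without 10 µM ODQ. Compounds were added as a 6-point, 10-fold dilution series; the top 2× stock was 200 µM. Incubation was 1 h at room temperature, in triplicate. cGMP-d2 in lysis buffer and europium cryptate were then added for 1 h before HTRF reading. Three independent experiments.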

The test system of assay [5] is Aorta. As to the kind of experiment: Vasodilating activity in Sprague-Dawley rat aortic rings assessed as reduction in phenylephrine-induced contractions at 1 uM relative to control. It counts as functional. In a few lines: (§3)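 Thoracic aorta from male SD rats (250-280 g) anesthetized with chloral hydrate, cut into 4 mm rings. Rings held in Krebs-Henseleit at 37 °C gassed with 95% O2/5% CO2, under 2 g resting tension, equilibrated 60 min, and precontracted with 10^-7 M phenylephrine. Cumulative concentrations of 3×10^-9 to 10^-6 M (final) applied. Percent relaxation of the initial contraction taken at 1 µM, and EC50 derived.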

Assay [6] has as its system Rattus norvegicus. The assay is described as follows: Inhibition of vascular remodeling activity in Sprague-Dawley rat model of hypoxia-induced pulmonary artery hypertension assessed as reduction in alpha-SMA expression in lungs at 10 mg/kg, po administered daily for 2 weeks by Western blot analysis. It counts as functional, organism-based. In short, it runs like this: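 Lungs came from hypoxic SD rats (10% O2, 4 weeks) dosed orally at 10 mg/kg daily for 14 days. Tissue was homogenised in RIPA buffer with protease and phosphatase inhibitors. 30 µg of protein was run on 10% SDS-PAGE and transferred to PVDF. Blots were probed overnight at 4 °C with anti-α-SMA (1:1000) and anti-β-actin (1:2000) and detected by fluorescence.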

The subject of assay [7] is Pulmonary Artery Smooth Muscle Cells. The assay is described as follows: Stimulation of sGC in HPASMC assessed as increase in intracellular cGMP level at 100 uM measured after 1 hr in presence of PDE5 inhibitor IBMX and sGC inhibitor ODQ by cGMP-d2/europium cryptate reagent based HTRF assay. It counts as tissue-based. As to conditions: Homo sapiens. In a few lines: as §2

The subject of the next assay is HLF1. The assay is described as follows: Antiproliferative activity against HLF1 cells measured after 48 hrs under hypoxic condition by CCK8 assay. Format: functional, cell-based. As to conditions: Homo sapiens. In short, it runs like this: (§4)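 HPASMCs were grown in high-glucose D-MEM with 20% FBS, and HLF1 in D-MEM/F-12 (1:1) with 10% FBS. Cells were seeded for exponential growth, then exposed to a range of compound concentrations for 48 h at 37 °C under hypoxia (1% O2, 5% CO2, 94% N2). CCK-8 was added for 4 h and absorbance read at 490 nm. IC50 came from dose-response curves averaged over three independent experiments.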

The target of assay [8] is T1, AMP-activated protein kinase, AMPK (Homo sapiens). The assay is described as follows: Inhibition of AMPK in TGFbeta-induced HLF1 cells assessed as reduction in cell migration measured after 24 hrs by wound healing assay. It counts as cell-based. As to conditions: dose microM 5-10, time 24.0 hrs. In short, it runs like this: as §1
In assay [9] the test system is Pulmonary Artery Smooth Muscle Cells. As to the kind of experiment: Stimulation of sGC in HPASMC assessed as increase in intracellular cGMP level at 100 uM measured after 1 hr in absence of PDE5 inhibitor IBMX by cGMP-d2/europium cryptate reagent based HTRF assay relative to control. Format: tissue-based. As to conditions: Homo sapiens. In short, it runs like this:
as §2

The subject of assay [10] is Rattus norvegicus. As to the kind of experiment: Inhibition of vascular remodeling activity in Sprague-Dawley rat model of hypoxia-induced pulmonary artery hypertension assessed as right ventricular systolic pressure at 10 mg/kg, po administered daily for 2 weeks by catheter method (reference value: 26.2 mmHg). It counts as functional.
The target in assay [11] is T1, AMP-activated protein kinase, AMPK (Homo sapiens). As to the kind of experiment: Inhibition of AMPK in hypoxia-induced HPASMC assessed as reduction in cell migration measured after 24 hrs by wound healing assay. It counts as tissue-based. As to conditions: Pulmonary Artery Smooth Muscle Cells, dose microM 5-10, time 24.0 hrs. In a few lines:
as §1

The nature of assay [12]: Antiproliferative activity against HLF1 cells assessed as reduction in TGFbeta-induced cell proliferation measured after 48 hrs by CCK8 assay. It counts as functional, cell-based. As to conditions: Homo sapiens, HLF1, 48 h. In short, it runs like this: (§5)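 HPASMCs grown in high-glucose D-MEM with 20% FBS and HLF1 in D-MEM/F-12 (1:1) with 10% FBS. Cells stimulated with TGF-β (10 ng/mL) at 37 °C, 5% CO2, then exposed to a concentration range for 48 h. CCK-8 added for 4 h and absorbance read at 490 nm. IC50 derived from the curves.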

Assay [13] relates to Rattus norvegicus. As to the kind of experiment: Inhibition of vascular remodeling activity in Sprague-Dawley rat model of hypoxia-induced pulmonary artery hypertension assessed as reduction in pulmonary artery medial thickness at 10 mg/kg, po administered daily for 2 weeks by H and E staining based digital microscopic analysis. Format: functional, organism-based. In short, it runs like this:
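Hypoxia model in male SD rats (10% O2, 4 weeks) with oral dosing at 10 mg/kg daily for 14 days in 0.5% CMC-Na. Paraffin-embedded lung tissue was cut into 5 µm sections and stained with H&E. Pulmonary artery medial thickness was quantified, n = 5/group.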

The target in assay [14] is T1, AMP-activated protein kinase, AMPK (Homo sapiens). As to the kind of experiment: Inhibition of AMPK in hypoxia-induced HLF1 cells assessed as reduction in cell migration measured after 24 hrs by wound healing assay. It counts as cell-based. As to conditions: dose microM 5-10, time 24.0 hrs. In short, it runs like this:
as §1

In assay [15] the test system is Aorta. As to the kind of experiment: Vasodilating activity in Sprague-Dawley rat aortic rings assessed as reduction in phenylephrine-induced contractions. Format: functional, tissue-based. In a few lines: as §3
For assay [16], the system named is Pulmonary Artery Smooth Muscle Cells. As to the kind of experiment: Stimulation of sGC in HPASMC assessed as increase in intracellular cGMP level measured after 1 hr in absence of PDE5 inhibitor IBMX and presence of sGC inhibitor ODQ by cGMP-d2/europium cryptate reagent based HTRF assay. It counts as tissue-based. As to conditions: Homo sapiens, filed as activator. In short, it runs like this:
as §2

Assay [17] has as its system Rattus norvegicus. The assay is described as follows: Inhibition of vascular remodeling activity in Sprague-Dawley rat model of hypoxia-induced pulmonary artery hypertension assessed as weight ratio of right ventricle/left ventricle plus septum at 10 mg/kg, po administered daily for 2 weeks (reference value: 0.63). Format: functional.
In assay [18] the test system is Pulmonary Artery Smooth Muscle Cells. As to the kind of experiment: Stimulation of sGC in HPASMC assessed as increase in intracellular cGMP level at 100 uM measured after 1 hr in presence of PDE5 inhibitor IBMX by cGMP-d2/europium cryptate reagent based HTRF assay relative to control. It counts as tissue-based. As to conditions: Homo sapiens, filed as activator. In a few lines: as §2

Assay [19] can be described thus: Antiproliferative activity against HPASMC assessed as reduction in TGFbeta-induced cell proliferation measured after 48 hrs by CCK8 assay. It counts as functional, tissue-based. As to conditions: Homo sapiens, Pulmonary Artery Smooth Muscle Cells. In short, it runs like this:
as §5

In assay [20] the test system is Pulmonary Artery Smooth Muscle Cells. As to the kind of experiment: Antiproliferative activity against HPASMC measured after 48 hrs under hypoxic condition by CCK8 assay. It counts as functional, tissue-based. As to conditions: Homo sapiens. In short, it runs like this: as §4
For assay [21], the system named is Rattus norvegicus. As to the kind of experiment: Inhibition of vascular remodeling activity in Sprague-Dawley rat model of hypoxia-induced pulmonary artery hypertension assessed as decrease in ratio of RV/tibial length at 10 mg/kg, po administered daily for 2 weeks. It counts as functional, organism-based.
The next assay is filed under the species Homo sapiens. As to the kind of experiment: Inhibition of CaMKKbeta phosphorylated recombinant human AMPK alpha1/beta1/gamma1 using 1-biotin as substrate incubated for 60 mins by HTRF assay. As to conditions: time 1.0 hrs. In a few lines:
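Kinase reaction with 0.16 µM STK substrate 1-biotin, 0.8 mmol DTT, 4 mmol MgCl2, 4 µM ATP and compound, started by adding 1 ng/µl CaMKKβ-prephosphorylated AMPK (α1β1γ1). Ran 1 h at 37 °C, then Eu3+-cryptate STK antibody plus 57.5 nmol/L XL-665 for 1 h at room temperature. Activity read as the 665/620 ratio ×10000. Curves averaged from three independent experiments.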

On to `CCCc1nn(C)c2c(=O)[nH]c(-c3cc(S(=O)(=O)N4CCN(C)CC4)ccc3OCC)nc12`, for which, in [1], the inhibition was determined as 54.9%.
Consider `COC(=O)N(C)c1c(N)nc(-c2nn(Cc3ccccc3F)c3ncccc23)nc1N` [RIOCIGUAT], for which the inhibition entry in the assay with Rattus norvegicus [2], with Rattus norvegicus [6], in the assay with Rattus norvegicus [13] and with Rattus norvegicus [21] was “Active” each time. For the same compound, the inhibition entry in assay [3], in [8], in [11] and in assay [14] was “Dose-dependent effect” throughout. Also, the outcome (in [4]; in the assay with HLF1; in [16]; in [20]) was Active. Further, the Emax at 1 µM in the assay with Aorta [5] is 93.6%. Besides, in [7], the outcome was inactive. Moreover, the Activity in assay [9] was 5%; with Rattus norvegicus [10], 22.3 mmHg; in assay [18], 50%. In addition, the IC50 in assay [12] and in assay [19] was over 100 µM throughout. Moreover, the EC50 in the assay with Aorta [15] came to 0.18 µM. For the same compound, the Ratio in the assay on Rattus norvegicus [17] was found to be 0.44. For the same compound, the inhibition entry in the assay listed under Homo sapiens is “inactive”.
